ChEMBL document CHEMBL1157953, “Antiviral flavans from the leaves of Pithecellobium clypearia” (J Nat Prod, 2006)
≈ marks a conversion by molar mass, not a printed value.

Columns and labels:
[1] = Cytotoxicity against MDCK cells after 3 days by MTT reduction assay; format: cell-based, Canis lupus familiaris; details: dog
Outline: (§1)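 Serial sample dilutions (from 40 mg/mL DMSO stock; top test concentration 1000 µg/mL in maintenance medium, 1% FBS with gentamicin) added in triplicate to confluent monolayers, 37 °C, 5% CO2. After 3 days MTT added for 3 h; formazan dissolved in DMSO, OD read at 540 and 690 nm. CC50 = concentration reducing viable cells to 50% of medium control.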

[2] = Cytotoxicity against african green monkey Vero cells after 3 days by MTT reduction assay; format: cell-based; details: chlorocebus sabaeus; outline: as §1
[3] = Selectivity index, CC50 for human Hep2 cells to IC50 for Cox B3 virus; format: functional, HEp-2
Outline: (§2)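 SI = CC50/IC50. CC50 came from an MTT assay: confluent monolayers were exposed in triplicate to sample dilutions for 3 days, then MTT was added for 3 h, formazan was dissolved in DMSO, and OD was read at 540/690 nm. CC50 is the concentration cutting viable cells to 50% of control. IC50 came from the CPE reduction assay in the matching cell line.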

[4] = Selectivity index, CC50 for MDCK cells to IC50 for influenza A virus H1N1 A/NWS/33; format: functional; outline: as §2
[5] = Selectivity index, CC50 for human Hep2 cells to IC50 for RSV Long; format: functional, HEp-2; outline: as §2
Coxsackievirus B3 = assay: Antiviral activity against Cox B3 virus in human Hep2 cells assessed as reduction of virus induced cytopathic effect; format: functional, organism-based; details: Enterovirus B, HEp-2
Outline: (§3)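 CPE reduction assay: confluent monolayers received 0.1 mL of 100 TCID50 virus simultaneously with 0.1 mL of serial 2-fold sample dilutions. Samples were dissolved in DMSO, then diluted into maintenance medium (MEM, 1% FBS, gentamicin, L-glutamine). Incubation at 37 °C, 5% CO2 for 4-6 days. CPE was scored 0-4 against virus and cell controls. IC50 is the concentration halving CPE, estimated from plots.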

[6] = tested on: Respiratory syncytial virus; assay: Antiviral activity against RSV Long in human Hep2 cells assessed as reduction of virus induced cytopathic effect; format: functional, organism-based; details: HEp-2; outline: as §3
Human alphaherpesvirus 1 = assay: Antiviral activity against HSV1 15577 in african green monkey Vero cells assessed as reduction of virus induced cytopathic effect; format: functional, organism-based; details: Human alphaherpesvirus 1, Vero; outline: as §3
[7] = Cytotoxicity against human Hep2 cells after 3 days by MTT reduction assay; format: cell-based, HEp-2; outline: as §1
[8] = Selectivity index, CC50 for african green monkey Vero cells to IC50 for HSV1 15577; format: functional; outline: as §2

| SMILES | CC50 at 72 h [1] [µg/mL] | MNTC at 72 h ([1]; read-out: MNCC) [µg/mL] | CC50 at 72 h [2] [µg/mL] | MNTC at 72 h ([2]; read-out: MNCC) [µg/mL] | Ratio CC50/IC50 [3] | Ratio CC50/IC50 [4] | Ratio CC50/IC50 [5] | IC50 (Coxsackievirus B3) [µg/mL] | IC50 [6] [µg/mL] | IC50 (Human alphaherpesvirus 1) [µg/mL] | CC50 at 72 h [7] [µg/mL] | MNTC at 72 h ([7]; read-out: MNCC) [µg/mL] | Ratio CC50/IC50 [8] |
| --- | --- | --- | --- | --- | --- | --- | --- | --- | --- | --- | --- | --- | --- |
| O=C(Oc1cc(O)c2c(c1)OC(c1cc(O)c(O)c(O)c1)CC2)c1cc(O)c(O)c(O)c1 (stereo not drawn) | 110 (≈ 249 µM) | 62.5 | 120 (≈ 271 µM) | 31.3 | 7.6 | 7 | 19 | 12.5 (≈ 28.3 µM) | 5 (≈ 11.3 µM) | 30 (≈ 67.8 µM) | 95 (≈ 215 µM) | 25 | 4 |
| Nc1nc2c(ncn2COCCO)c(=O)[nH]1 [ACYCLOVIR] |  |  | > 500 |  |  |  |  | 25 (≈ 111 µM) |  | 0.25 (≈ 1.11 µM) |  |  | >2000 |
| NC(=O)c1ncn([C@@H]2O[C@H](CO)[C@@H](O)[C@H]2O)n1 [RIBAVIRIN] |  |  |  |  |  |  |  |  | 3 (≈ 12.3 µM) |  |  |  |  |
